Measurements as given in ChEMBL document CHEMBL5096213 (Bioorg Med Chem, 2022).

Tests used:
[1] = Binding affinity to Mycobacterium tuberculosis PanD assessed as dissociation constant by isothermal titration calorimetry
Outline: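 ITC at 20 °C, 100 μM Mtb PanD titrated with 2 mM ligand, after desalting into 50 mM Tris pH 7.5. Buffer-versus-compound heats subtracted. KD obtained by least-squares fit of the binding isotherm to a single-site model.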

[2] = system: Mycobacterium tuberculosis; assay: Binding affinity to Mycobacterium tuberculosis PanD assessed as change in entropy by isothermal titration calorimetry
Outline: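 Mtb PanD (100 μM) in 50 mM Tris pH 7.5 titrated with 2 mM ligand by ITC at 20 °C. Buffer-versus-compound control heats subtracted. Isotherm fitted by least squares to a single-site binding model, which yields the thermodynamic parameters.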

[3] = Cytotoxicity against African green monkey Vero cells assessed as cell viability at 1.5 mM incubated for 24 hrs by XTT assay; type: toxicity, cell-based; conditions: chlorocebus sabaeus, read-out: Activity
Outline: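 Vero cells in EMEM with 10% FBS and penicillin/streptomycin were seeded at 500–1000 cells/well. They were dosed from DMSO stocks (final DMSO 0.5%) over 20 μM to 1.5 mM and incubated 24 h at 37 °C, 10% CO2. XTT was added 2 h before read-out at 450 nm, with 660 nm background. Viability was blank-subtracted and normalized to DMSO-only wells as 100%. Values are the mean of two technical replicates.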

SMILES | Kd [1] [µM] | TdeltaS [2] [kcal/mol] | viability at 24 h, 1500 µM [3] [%]
O=C(O)c1nccnc1Nc1ccccc1 | 47 | -2.5 | 
O=C(O)c1cnccn1 [PYRAZINOIC ACID] |  | 3 | 
O=C(O)c1nccnc1NCc1ccccc1 |  |  | 50
Nc1nccnc1C(=O)O | 40 | -0.7 | 50
CC(C)Nc1nccnc1C(=O)O | > 100 |  | 50
CCCNc1nccnc1C(=O)O | 7 | -5.7 | 50
Nc1cnc(C(=O)O)cn1 | 37 | 0.6 | 50
